Test results reported in ChEMBL document CHEMBL1143049, “Preparation, biological activity and endogenous occurrence of N6-benzyladenosines” (Bioorg Med Chem, 2007).

Assays:
G-361 = assay: Antitumor activity against human G361 cells after 72 hrs by Calcein AM assay; assay type: functional, cell-based; conditions: G-361, 72 h
Summary of the method: (§1)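 Cells grown in DMEM at 37 °C under 5% CO2. Compounds added after 12 h preincubation in 96-well plates, final 0.5-170 μM, with 0.6% final DMSO, then 72 h exposure. Viable cells stained with Calcein AM for 1 h and read at 485/538 nm. IC50 (concentration lethal to 50% of cells) taken from dose-response curves. Run in quadruplicate.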

B16 = assay: Antitumor activity against mouse B16 cells after 72 hrs by Calcein AM assay; assay type: functional, cell-based; conditions: B16, 72 h; summary of the method: as §1
[1] = Cytotoxicity against mouse NIH 3T3 cells after 72 hrs by Calcein AM assay; assay type: cell-based; conditions: NIH3T3, 72 h; summary of the method: as §1
Amaranthus [2] = assay: Cytokinin activity in Amaranthus cotyledons assessed as dark induction of betacyanin synthesis at 0.01 mmol/L relative to 6-Benzylaminopurine; assay type: functional
Summary of the method: (§2)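 Dark induction of betacyanin in excised Amaranthus cotyledons. DMSO stock brought to 10^-3 M in water, diluted into assay medium (DMSO ≤0.2%). Tested over 10^-4 to 10^-8 M, five replicates per concentration, assay repeated at least three times. Response at the optimal concentration expressed relative to BAP at its optimum (set to 100).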

Triticum aestivum [3] = assay: Cytokinin activity in wheat assessed as retention of chlorophyll in excised wheat leaves at 0.1 mmol/L relative to 6-Benzylaminopurine by senescence assay; assay type: functional
Summary of the method: (§3)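 Senescence assay measuring chlorophyll retention in excised wheat leaves. DMSO stocks brought to 10^-3 M with water, then diluted in assay medium to a final DMSO of at most 0.2%. Concentrations 10^-4 to 10^-8 M, quintuplicate, repeated at least three times. Response at the optimal concentration normalised to BAP optimum = 100.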

Nicotiana tabacum [4] = assay: Cytokinin activity in tobacco assessed as stimulation of callus growth at 1 umol/L relative to 6-Benzylaminopurine; assay type: functional
Summary of the method: (§4)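 Stimulation of tobacco callus growth. Compounds dissolved in DMSO, brought to 10^-3 M in water and diluted into medium (DMSO ≤0.2%). Range 10^-4 to 10^-8 M, five replicates per concentration, at least three independent repeats. Activity at the optimal concentration given relative to BAP's optimal response, taken as 100.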

HOS = assay: Antitumor activity against human HOS cells after 72 hrs by Calcein AM assay; assay type: functional, cell-based; summary of the method: as §1
K562 = assay: Antitumor activity against human K562 cells after 72 hrs by Calcein AM assay; assay type: functional, cell-based; conditions: K562, 72 h; summary of the method: as §1
[5] = Antitumor activity against human MCF cells after 72 hrs by Calcein AM assay; assay type: functional, cell-based; summary of the method: as §1
CCRF-CEM = assay: Antitumor activity against human CEM cells after 72 hrs by Calcein AM assay; assay type: functional, cell-based; summary of the method: as §1
HL-60 = assay: Antitumor activity against human HL60 cells after 72 hrs by Calcein AM assay; assay type: functional, cell-based; conditions: HL-60, 72 h; summary of the method: as §1
Amaranthus [6] = assay: Cytokinin activity in Amaranthus cotyledons assessed as dark induction of betacyanin synthesis at 0.1 mmol/L relative to 6-Benzylaminopurine; assay type: functional; summary of the method: as §2
[7] = biological target: T1, Histidine kinase 3 (Arabidopsis thaliana) (UniProt Q9C5U1); assay: Activation of Arabidopsis thaliana AHK3 cytokinin receptor relative to trans-zeatin; design: concentration or dose not given beside the values
T1 sequence (whole entry): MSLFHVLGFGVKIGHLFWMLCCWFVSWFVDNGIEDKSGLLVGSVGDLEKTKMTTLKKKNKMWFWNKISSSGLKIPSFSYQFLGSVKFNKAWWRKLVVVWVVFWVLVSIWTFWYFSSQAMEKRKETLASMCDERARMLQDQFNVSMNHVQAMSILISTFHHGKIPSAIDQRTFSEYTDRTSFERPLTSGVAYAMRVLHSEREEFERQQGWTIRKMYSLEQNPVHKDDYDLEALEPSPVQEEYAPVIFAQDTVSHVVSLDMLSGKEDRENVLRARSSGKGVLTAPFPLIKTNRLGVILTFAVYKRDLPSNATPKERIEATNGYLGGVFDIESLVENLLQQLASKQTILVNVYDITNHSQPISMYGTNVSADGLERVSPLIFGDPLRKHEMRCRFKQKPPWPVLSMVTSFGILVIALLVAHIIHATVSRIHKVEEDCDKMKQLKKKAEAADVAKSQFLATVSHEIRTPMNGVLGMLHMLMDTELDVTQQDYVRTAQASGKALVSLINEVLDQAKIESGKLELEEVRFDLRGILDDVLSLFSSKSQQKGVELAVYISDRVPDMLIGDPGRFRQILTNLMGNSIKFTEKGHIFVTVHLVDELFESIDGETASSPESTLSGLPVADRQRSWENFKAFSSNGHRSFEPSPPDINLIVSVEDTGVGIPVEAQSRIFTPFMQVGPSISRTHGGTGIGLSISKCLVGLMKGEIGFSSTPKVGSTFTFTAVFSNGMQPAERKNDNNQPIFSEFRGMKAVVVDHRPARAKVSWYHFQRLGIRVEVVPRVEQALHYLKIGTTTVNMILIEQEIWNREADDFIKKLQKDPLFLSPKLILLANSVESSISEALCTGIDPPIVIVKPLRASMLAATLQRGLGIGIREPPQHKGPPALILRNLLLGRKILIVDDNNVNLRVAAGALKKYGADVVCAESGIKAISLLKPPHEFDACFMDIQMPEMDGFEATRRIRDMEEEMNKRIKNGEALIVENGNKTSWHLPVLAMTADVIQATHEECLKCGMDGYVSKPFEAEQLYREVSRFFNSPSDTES
Summary of the method: (§5)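 E. coli KMI001 carrying pSTV28-AHK3 or pIN-III-AHK4, precultured overnight at 25 °C in M9 + 0.1% casamino acids to OD600 ~1. Diluted 1:600, compound or solvent added, then incubated at 25 °C for 28 h (AHK3) or 17 h (CRE1/AHK4). Supernatant incubated with 4-methylumbelliferyl β-D-galactoside for 1 h at 37 °C and stopped with Na2CO3. Fluorescence read at 365/460 nm. β-galactosidase expressed as nmol 4-MU × OD600⁻¹ × h⁻¹.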

[8] = biological target: Histidine kinase 4 (Arabidopsis thaliana) (UniProt Q9C5U0); assay: Activation of Arabidopsis thaliana CRE1/AHK4 cytokinin receptor relative to trans-zeatin; design: concentration or dose not given beside the values; summary of the method: as §5
Sequence of Histidine kinase 4 (Arabidopsis thaliana) (Q9C5U0 whole entry): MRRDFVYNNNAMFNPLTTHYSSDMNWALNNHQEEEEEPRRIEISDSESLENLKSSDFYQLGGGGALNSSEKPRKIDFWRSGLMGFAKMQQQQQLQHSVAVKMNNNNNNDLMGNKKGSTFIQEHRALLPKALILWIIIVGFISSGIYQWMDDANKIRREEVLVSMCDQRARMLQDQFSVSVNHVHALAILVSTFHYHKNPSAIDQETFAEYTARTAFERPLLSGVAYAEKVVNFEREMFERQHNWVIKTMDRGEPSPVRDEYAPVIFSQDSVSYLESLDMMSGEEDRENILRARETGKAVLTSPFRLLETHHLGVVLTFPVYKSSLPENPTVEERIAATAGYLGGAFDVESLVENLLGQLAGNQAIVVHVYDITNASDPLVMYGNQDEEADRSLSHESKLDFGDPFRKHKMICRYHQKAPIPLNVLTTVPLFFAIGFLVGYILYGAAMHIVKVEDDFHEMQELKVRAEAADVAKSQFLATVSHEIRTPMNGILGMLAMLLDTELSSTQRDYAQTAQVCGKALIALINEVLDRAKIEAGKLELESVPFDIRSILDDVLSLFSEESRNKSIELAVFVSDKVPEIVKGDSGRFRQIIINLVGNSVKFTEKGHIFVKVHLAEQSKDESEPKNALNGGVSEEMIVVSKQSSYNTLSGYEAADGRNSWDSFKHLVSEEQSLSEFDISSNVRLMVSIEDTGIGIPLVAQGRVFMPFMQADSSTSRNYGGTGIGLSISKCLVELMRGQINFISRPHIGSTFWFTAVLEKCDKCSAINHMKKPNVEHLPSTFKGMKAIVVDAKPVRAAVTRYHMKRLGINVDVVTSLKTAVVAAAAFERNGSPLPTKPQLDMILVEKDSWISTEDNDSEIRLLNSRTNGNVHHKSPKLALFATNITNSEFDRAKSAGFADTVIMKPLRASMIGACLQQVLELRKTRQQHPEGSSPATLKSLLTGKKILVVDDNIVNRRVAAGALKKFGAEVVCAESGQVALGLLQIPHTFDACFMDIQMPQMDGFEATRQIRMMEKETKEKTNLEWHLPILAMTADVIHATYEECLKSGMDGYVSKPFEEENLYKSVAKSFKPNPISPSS

Nicotiana tabacum [9] = assay: Cytokinin activity in tobacco assessed as stimulation of callus growth at 0.01 mmol/L relative to 6-Benzylaminopurine; assay type: functional; summary of the method: as §4
Triticum aestivum [10] = assay: Cytokinin activity in wheat assessed as retention of chlorophyll in excised wheat leaves at 0.1 umol/L relative to 6-Benzylaminopurine by senescence assay; assay type: functional; summary of the method: as §3

With `Cc1cccc(CNc2ncnc3c2ncn3[C@@H]2O[C@H](CO)[C@@H](O)[C@H]2O)c1` the IC50 (G-361) was over 167 µM, the IC50 (B16) was over 167 µM and the IC50 [1] was over 167 µM. The Activity (Amaranthus [2]) was 96%, the Activity (Triticum aestivum [3]) was 143% and the Activity (Nicotiana tabacum [4]) was 90%. The IC50 (HOS) was over 167 µM, the IC50 (K562) was over 167 µM and the IC50 [5] was over 167 µM. It also gave an IC50 (CCRF-CEM) of 19.1 µM and an IC50 (HL-60) of 6.4 µM.

`COc1cccc(CNc2ncnc3c2ncn3[C@@H]2O[C@H](CO)[C@@H](O)[C@H]2O)c1` showed an IC50 (B16) of over 167 µM, an IC50 [1] of over 167 µM and an Activity (Amaranthus [6]) of 98%. For the same molecule, the Activity (Triticum aestivum [3]) was 209%, the Activity (Nicotiana tabacum [4]) was 92% and the Activity [7] was 1.12%. The Activity [8] was 0.14%, the IC50 (HOS) was over 167 µM and the IC50 (K562) was over 167 µM. For the same molecule, the IC50 [5] was over 167 µM, the IC50 (CCRF-CEM) was 7.6 µM and the IC50 (HL-60) was 4.9 µM.

`COc1ccccc1CNc1ncnc2c1ncn2[C@@H]1O[C@H](CO)[C@@H](O)[C@H]1O` gave an IC50 (G-361) of over 167 µM, an IC50 (B16) of over 167 µM and an IC50 [1] of 140 µM. For the same molecule, the Activity (Amaranthus [2]) was 86%, the Activity (Triticum aestivum [3]) was 198% and the Activity (Nicotiana tabacum [9]) was 108%. It also gave an Activity [7] of 0.04%, an Activity [8] of 0.12% and an IC50 (HOS) of over 167 µM. For the same molecule, the IC50 (K562) was 8.9 µM, the IC50 [5] was over 167 µM and the IC50 (CCRF-CEM) was 3.2 µM. It also gave an IC50 (HL-60) of 2.3 µM.

Work on `OC[C@H]1O[C@@H](n2cnc3c(NCc4ccc(O)c(O)c4)ncnc32)[C@H](O)[C@@H]1O` yielded an Activity (Amaranthus [6]) of 8%, an Activity (Triticum aestivum [10]) of 17% and an Activity (Nicotiana tabacum [4]) of 4%.

With `OC[C@H]1O[C@@H](n2cnc3c(NCc4ccc(Cl)cc4)ncnc32)[C@H](O)[C@@H]1O` the IC50 (G-361) was over 167 µM, the IC50 (B16) was over 167 µM and the IC50 [1] was over 167 µM. It also gave an Activity (Amaranthus [2]) of 35%, an Activity (Triticum aestivum [3]) of 104% and an Activity (Nicotiana tabacum [4]) of 46%. It also gave an Activity [7] of 0.81%, an Activity [8] of 0.23% and an IC50 (HOS) of over 167 µM. For the same molecule, the IC50 (K562) was 218 µM, the IC50 [5] was over 167 µM and the IC50 (CCRF-CEM) was 10.2 µM. The IC50 (HL-60) was 1.7 µM.

In the case of `OC[C@H]1O[C@@H](n2cnc3c(NCc4ccccc4Cl)ncnc32)[C@H](O)[C@@H]1O`, the IC50 (B16) is reported as over 167 µM, the IC50 [1] is reported as over 167 µM and the Activity (Amaranthus [2]) is reported as 113%. It also gave an Activity (Triticum aestivum [3]) of 119%, an Activity (Nicotiana tabacum [4]) of 93% and an Activity [7] of 0.02%. It also gave an Activity [8] of 0.04%, an IC50 (HOS) of over 167 µM and an IC50 (K562) of 64 µM. For the same molecule, the IC50 [5] was over 167 µM, the IC50 (CCRF-CEM) was 14.5 µM and the IC50 (HL-60) was 1.6 µM.
